The values below come from ChEMBL document CHEMBL5230171, “Expanding the structure-activity relationships of alkynyl diphenylurea scaffold as promising antibacterial agents” (RSC Med Chem, 2023).

For test [1], the system named is Staphylococcus aureus. Nature of the test: Induction of drug resistance in methicillin resistant Staphylococcus aureus NRS384 USA300 assessed as fold change in MIC measured after 4 passages by broth microdilution method. The class given is functional. An outline of the steps: (§1)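 Multi-step resistance in MRSA USA300 over 14 consecutive passages, with rifampicin as the control antibiotic. The MIC was determined by broth microdilution at each passage. Resistance was defined as a greater than four-fold rise over the initial MIC.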

The test system of test [2] is Staphylococcus aureus. Nature of the test: Induction of drug resistance in methicillin resistant Staphylococcus aureus NRS384 USA300 assessed as fold change in MIC measured from passage 5 to 14 by broth microdilution method. Format: functional. An outline of the steps: as §1

`CO[C@H]1/C=C/O[C@@]2(C)Oc3c(C)c(O)c4c(O)c(c(/C=N/N5CCN(C)CC5)c(O)c4c3C2=O)NC(=O)/C(C)=C\C=C\[C@H](C)[C@H](O)[C@@H](C)[C@@H](O)[C@@H](C)[C@H](OC(C)=O)[C@@H]1C` [RIFAMPIN]: the “fold change (FC)” value is given as more than 4 with Staphylococcus aureus [1] and 15 in the test on Staphylococcus aureus [2].
